Source: ChEMBL document CHEMBL5724801, “EUbOPEN Chemogenomics Library - Multiplex” (2024)
“And” between values parts separate entries of the source, which are not always exact repeats. Identical values can stand only once.

Tested on: Fibroblast
Experiment: Multiplex assay against human fibroblast
Format: toxicity, cell-based
Summary of the method: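 Live cells carried four stains from seeding: Hoechst33342, BioTracker Green Microtubule Cytoskeleton Dye, MitoTracker Red and Annexin V Alexa Fluor 680. They were imaged on a CQ1 microscope at 37°C and 5% CO2 after compound addition. Using CellPathfinder machine-learning gating, cells were split into Hoechst high-intensity objects or normal cells, normal cells into healthy, pyknosed or fragmented nuclei, and pyknosed cells into mitotic or apoptotic; tubulin, mitochondrial-mass and membrane-permeability phenotypes are per cents of healthy-nucleus cells.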

[1] = 12 h, 1 µM, compound concentration 1 uM
[2] = 12 h, 10 µM, compound concentration 10 uM
[3] = 24 h, 1 µM, compound concentration 1 uM
[4] = 24 h, 10 µM, compound concentration 10 uM
[5] = 48 h, 1 µM, compound concentration 1 uM
[6] = 48 h, 10 µM, compound concentration 10 uM

## Cn1ncnc1COc1nn2c(-c3cc(F)ccc3F)nnc2cc1C(C)(C)C
[1]
  Population Apoptotic (%): 5.08% and 12.9%
  Population Fragmented Nuclei (%): 11.68% and 7.25%
  Population Healthy Nuclei (%): 58.38% and 76.68%
  Population Hoechst High Intensity Objects (%): 0%
  Population Mitochondria Different-Phenotype (%): 6.09% and 8.11%
  Population Mitotic Cells (%): 94.92% and 87.1%
  Population Normal (%): 100%
  Population Pyknosed Nuclei (%): 29.95% and 16.06%
  Population Tubulin-Different-Phenotype (%): 13.04% and 21.62%
  Total Cell Count: 197 and 193
[2]
  Population Apoptotic (%): 6.76% and 16.22%
  Population Healthy Nuclei (%): 51.12% and 80%
  Population Hoechst High Intensity Objects (%): 0%
  Population Mitochondria Different-Phenotype (%): 14.04% and 8.67%
  Population Mitotic Cells (%): 93.24% and 83.78%
  Population Normal (%): 100%
  Population Pyknosed Nuclei (%): 33.18% and 15.1%
  Population Tubulin-Different-Phenotype (%): 35.96% and 51.02%
  Total Cell Count: 223 and 245
[3]
  Population Fragmented Nuclei (%): 8.72% and 5.03%
  Population Healthy Nuclei (%): 67.89% and 83.42%
  Population Hoechst High Intensity Objects (%): 0%
  Population Mitochondria Different-Phenotype (%): 1.35% and 7.23%
  Population Mitotic Cells (%): 94.12% and 60.87%
  Population Normal (%): 100%
  Population Pyknosed Nuclei (%): 23.39% and 11.56%
  Population Tubulin-Different-Phenotype (%): 10.14% and 19.28%
  Total Cell Count: 218 and 199
[4]
  Population Apoptotic (%): 13.24% and 17.24%
  Population Fragmented Nuclei (%): 8.07% and 9.51%
  Population Healthy Nuclei (%): 61.43% and 79.47%
  Population Hoechst High Intensity Objects (%): 0%
  Population Mitochondria Different-Phenotype (%): 11.68% and 10.05%
  Population Mitotic Cells (%): 86.76% and 82.76%
  Population Normal (%): 100%
  Population Pyknosed Nuclei (%): 30.49% and 11.03%
  Population Tubulin-Different-Phenotype (%): 45.99% and 56.46%
  Total Cell Count: 223 and 263
[5]
  Population Fragmented Nuclei (%): 7.91% and 5.24%
  Population Healthy Nuclei (%): 84.58% and 83.81%
  Population Hoechst High Intensity Objects (%): 0%
  Population Mitochondria Different-Phenotype (%): 12.15% and 3.41%
  Population Mitotic Cells (%): 68.42% and 91.3%
  Population Normal (%): 100%
  Population Pyknosed Nuclei (%): 7.51% and 10.95%
  Total Cell Count: 253 and 210
[6]
  Population Apoptotic (%): 23.08% and 30.77%
  Population Fragmented Nuclei (%): 10.08% and 8.8%
  Population Healthy Nuclei (%): 78.99% and 86%
  Population Hoechst High Intensity Objects (%): 0%
  Population Mitochondria Different-Phenotype (%): 8.51% and 7.44%
  Population Mitotic Cells (%): 76.92% and 69.23%
  Population Normal (%): 100%
  Population Pyknosed Nuclei (%): 10.92% and 5.2%
  Population Tubulin-Different-Phenotype (%): 38.3% and 59.07%
  Total Cell Count: 238 and 250

## CCOC(=O)c1cnn(-c2ccc(NC(=O)C(Cl)=C(Cl)Cl)cc2)c1C(F)(F)F
[1]
  Population Apoptotic (%): 8.82% and 15%
  Population Fragmented Nuclei (%): 15.65% and 11.22%
  Population Healthy Nuclei (%): 61.22% and 68.37%
  Population Hoechst High Intensity Objects (%): 0%
  Population Membrane Permeable-Phenotype (%): 5.56% and 0%
  Population Mitochondria Different-Phenotype (%): 6.67% and 10.45%
  Population Mitotic Cells (%): 91.18% and 85%
  Population Normal (%): 100%
  Population Pyknosed Nuclei (%): 23.13% and 20.41%
  Population Tubulin-Different-Phenotype (%): 8.89% and 11.94%
  Total Cell Count: 147 and 196
[2]
  Population Apoptotic (%): 23.28% and 49.64%
  Population Fragmented Nuclei (%): 10.69% and 2.33%
  Population Healthy Nuclei (%): 16.35% and 18.02%
  Population Hoechst High Intensity Objects (%): 0%
  Population Membrane Permeable-Phenotype (%): 7.69% and 12.9%
  Population Mitotic Cells (%): 76.72% and 50.36%
  Population Normal (%): 100%
  Population Pyknosed Nuclei (%): 72.96% and 79.65%
  Population Tubulin-Different-Phenotype (%): 42.31% and 54.84%
  Total Cell Count: 159 and 172
[3]
  Population Apoptotic (%): 32.35% and 26.32%
  Population Fragmented Nuclei (%): 13.42% and 8.93%
  Population Healthy Nuclei (%): 63.76% and 82.59%
  Population Hoechst High Intensity Objects (%): 0%
  Population Membrane Permeable-Phenotype (%): 1.05% and 1.08%
  Population Mitochondria Different-Phenotype (%): 5.26% and 3.78%
  Population Mitotic Cells (%): 67.65% and 73.68%
  Population Normal (%): 100%
  Population Pyknosed Nuclei (%): 22.82% and 8.48%
  Population Tubulin-Different-Phenotype (%): 12.63% and 12.43%
  Total Cell Count: 149 and 224
[4]
  Population Apoptotic (%): 37.76% and 80.65%
  Population Fragmented Nuclei (%): 17.09% and 8.6%
  Population Healthy Nuclei (%): 20.89% and 24.73%
  Population Hoechst High Intensity Objects (%): 0%
  Population Membrane Permeable-Phenotype (%): 15.15% and 43.48%
  Population Mitochondria Different-Phenotype (%): 0% and 19.57%
  Population Normal (%): 100%
  Population Pyknosed Nuclei (%): 62.03% and 66.67%
  Population Tubulin-Different-Phenotype (%): 39.39% and 84.78%
  Total Cell Count: 158 and 186
[5]
  Population Apoptotic (%): 35.29% and 26.67%
  Population Fragmented Nuclei (%): 12.65% and 7.11%
  Population Healthy Nuclei (%): 77.11% and 86.22%
  Population Hoechst High Intensity Objects (%): 0%
  Population Membrane Permeable-Phenotype (%): 0.78% and 1.55%
  Population Mitotic Cells (%): 64.71% and 73.33%
  Population Normal (%): 100%
  Population Pyknosed Nuclei (%): 10.24% and 6.67%
  Population Tubulin-Different-Phenotype (%): 4.69% and 11.86%
  Total Cell Count: 166 and 225
[6]
  Population Apoptotic (%): 35.48% and 83.87%
  Population Fragmented Nuclei (%): 22.75% and 43.62%
  Population Healthy Nuclei (%): 58.68% and 39.89%
  Population Hoechst High Intensity Objects (%): 0%
  Population Membrane Permeable-Phenotype (%): 14.29% and 37.33%
  Population Mitochondria Different-Phenotype (%): 15.31% and 25.33%
  Population Normal (%): 100%
  Population Pyknosed Nuclei (%): 18.56% and 16.49%
  Population Tubulin-Different-Phenotype (%): 40.82% and 89.33%
  Total Cell Count: 167 and 188
